Source: ChEMBL document CHEMBL1800061 (J Med Chem, 2010)
Active and inactive are the calls of the source. No cut-off for these calls is given here.

Assays:
[1] = molecular target: Cyclin-dependent kinase 1 (Homo sapiens) (UniProt P06493); test: Inhibition of CDK1-mediated phosphorylation of PP1a at Thr320 in human HCT116 cells after 24 hrs by immunoblotting analysis; assay type: cell-based; settings: HCT-116
In short: (§1)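 HCT116 colon cancer cells were kept in DMEM with 10% FCS. Cells (8×10^5) were plated, dosed 24 h later, and exposed for 4 or 24 h. Whole-cell lysates were made in RIPA buffer with phosphatase and protease inhibitor cocktails and normalised by BCA protein assay. They were immunoblotted for phospho-sites, total proteins and cyclins.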

[2] = molecular target: Cyclin-dependent kinase 1 (Homo sapiens) (UniProt P06493); test: Inhibition of CDK1-mediated phosphorylation of […] in human HCT116 cells after 4 hrs by immunoblotting analysis; assay type: cell-based; settings: HCT-116; in short: as §1
[3] = molecular target: Mitogen-activated protein kinase 8 (Homo sapiens) (UniProt P45983); test: Inhibition of JNK1 assessed as residual enzyme activity at 10 uM
[4] = test system: HCT-116; test: Cell cycle arrest in human HCT116 cells assessed as concomitant increase in cells at G2/M phase at 1 to 10 umol/L after 24 hrs by propidium iodide staining based flow cytometric analysis; assay type: functional
In short: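 HCT116 cells (4×10^5) were allowed to adhere for 24 h, then exposed to 1 or 10 μmol/L compound from DMSO for 24 h. Cells were fixed in 70% ethanol at 4 °C and stained overnight with RNase and propidium iodide. DNA content was read by flow cytometry. Results are from three independent experiments, with unpaired t test against the DMSO control.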

[5] = molecular target: Glycogen synthase kinase-3 beta (Homo sapiens) (UniProt P49841); test: Inhibition of GSK3-beta assessed as residual enzyme activity at 10 uM
[6] = Tmax in mouse at 10 mg/kg, po; assay type: ADME, organism-based; parameters: dose 10 mg/kg, route oral; settings: in vivo
[7] = test system: MCF-10A; test: Antiproliferative activity against human MCF10A cells after 72 hrs by sulforhodamine B assay; assay type: functional
In short: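 Cell lines were grown in DMEM with 10% FCS and treated with increasing concentrations for 72 h. Growth was read by sulforhodamine B staining and GI50 was derived. Values are means of at least three replicates with SD.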

[8] = molecular target: Rho-associated protein kinase 2 (Homo sapiens) (UniProt O75116); test: Inhibition of ROCK 2 assessed as residual enzyme activity at 10 uM
[9] = AUC (0 to last) in mouse at 10 mg/kg, iv; assay type: ADME, organism-based; parameters: time 0 - last, dose 10 mg/kg, route intravenous; settings: plasma
In short: (§2)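 Mice given 10 mg/kg by the ip, iv or oral route. Plasma levels were measured at 8 time points, with 3 animals per route for po and iv. Parameters came from a noncompartmental model. AUCINF was extrapolated to infinity, and bioavailability was calculated from AUCINF. The terminal slope used 3 points.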

[10] = AUC (0 to last) in mouse at 10 mg/kg, ip; assay type: ADME, organism-based; parameters: time 0 - last, dose 10 mg/kg, route intraperitoneal; settings: plasma; in short: as §2
[11] = molecular target: Cyclin-A2 (Homo sapiens) (UniProt P20248); settings: HCT-116, 1 umol/L
[12] = Metabolic stability in human liver microsomes as compound remaining at 1 uM; assay type: ADME, Microsome; settings: read-out: Stability
In short: (§3)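 Liver microsomes, test compound at 1 μM with NADP 1 mM, G6P 5 mM and G6PDHase 1 U/mL, in 0.6% methanol and 0.6% acetonitrile. Incubated 0 and 60 min at 37 °C. Reported as percent parent remaining, mean (range), n=2.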

[13] = test system: Mus musculus; test: Decrease in RB protein level in HCT116 xenografted nude BALB/c mouse at 25 mg/kg/day, po measured after 14 days by immunostaining […] relative to control; assay type: organism-based; parameters: route oral; settings: in vivo, 336 h
In short: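 Tumours from the oral HCT116 xenograft study were formalin-fixed and paraffin-embedded. Sections were immunostained for Rb, with antigen retrieval by microwaving 10 min in 10 mmol/L citrate at pH 6.0. At least 1000 nuclei per section were scored for percent positive cells, with t test against vehicle.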

[14] = molecular target: Serine/threonine-protein kinase BRSK2 (Homo sapiens) (UniProt Q8IWQ3); test: Inhibition of BRSK2 assessed as residual enzyme activity at 10 uM
[15] = molecular target: Dual specificity mitogen-activated protein kinase kinase 1 (Homo sapiens) (UniProt Q02750); test: Inhibition of MKK1 assessed as residual enzyme activity at 10 uM
[16] = test system: Mus musculus; test: Inhibition of cyclin-dependent kinase substrate […] phosphorylation at Ser2 in nude BALB/c mouse PBMC at 25 mg/kg, po measured after 6 hrs by immunostaining and flow cytometric analysis; assay type: functional
In short: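 Seven-week-old female nu/nu-BALB/c nude mice got a single oral gavage (vehicle 28% PEG300/5% dimethylacetamide/10% HPB cyclodextrin in water). Blood was taken by cardiac puncture at 6 h or 24 h, red cells were lysed, and PBMC were fixed and permeabilized. Cells were stained with Rb, Rb pThr821, PolII or PolII pSer2 antibodies plus an Alexa488 secondary, then read by flow cytometry; n=4 (n=3 at 100 mg/kg).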

[17] = molecular target: Homeodomain-interacting protein kinase 2 (Homo sapiens) (UniProt Q9H2X6); test: Inhibition of HIPK2 assessed as residual enzyme activity at 10 uM
[18] = molecular target: Tyrosine-protein kinase BTK (Homo sapiens) (UniProt Q06187); test: Inhibition of BTK assessed as residual enzyme activity at 10 uM
[19] = molecular target: Dual specificity tyrosine-phosphorylation-regulated kinase 3 (Homo sapiens) (UniProt O43781); test: Inhibition of DYRK3 assessed as residual enzyme activity at 10 uM
[20] = molecular target: Insulin receptor (Homo sapiens) (UniProt P06213); test: Inhibition of Histidine tagged-IR assessed as residual enzyme activity at 10 uM
[21] = molecular target: MAP kinase-activated protein kinase 5 (Homo sapiens) (UniProt Q8IW41); test: Inhibition of PRAK assessed as residual enzyme activity at 10 uM
[22] = molecular target: Calcium/calmodulin-dependent protein kinase type 1 (Homo sapiens) (UniProt Q14012); test: Inhibition of CAMK1 assessed as residual enzyme activity at 10 uM
[23] = molecular target: Cyclin-dependent kinase 9 (Homo sapiens) (UniProt P50750); test: Inhibition of CDK9-mediated phosphorylation at Ser2 in C-terminal domain of RNA polymerase 2 in human HCT116 cells after 4 hrs by immunoblotting analysis; assay type: cell-based; settings: HCT-116; in short: as §1
[24] = molecular target: Tyrosine-protein kinase CSK (Homo sapiens) (UniProt P41240); test: Inhibition of CSK assessed as residual enzyme activity at 10 uM
[25] = molecular target: Insulin receptor-related protein (Homo sapiens, UniProt P14616); test: Inhibition of IRR
[26] = Antiproliferative activity against human NCI60 cells after 72 hrs by sulforhodamine B assay; assay type: functional; settings: NCI60, 72 h
[27] = Metabolic stability in mouse liver microsomes as compound remaining at 1 uM; assay type: ADME, Microsome; settings: read-out: Stability; in short: as §3
[28] = test system: MCF7; test: Antitumor activity against human MCF7 cells xenografted in nude BALB/c mouse assessed as decrease in tumor volume at 10 mg/kg, ip bid for 14 days relative to control on day 1; assay type: functional; settings: route intraperitoneal
In short: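 Randomised nude mice bearing MCF-7 tumours were injected intraperitoneally twice daily with 5 or 10 mg/kg (10 or 20 mg/kg/day) for 14 days. The control group received vehicle. Tumour volume was expressed relative to each animal's own day 1 volume.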

[29] = molecular target: Proto-oncogene tyrosine-protein kinase Src (Homo sapiens) (UniProt P12931); test: Inhibition of Src assessed as residual enzyme activity at 10 uM
Chain of Proto-oncogene tyrosine-protein kinase Src (Homo sapiens) (P12931 2-536 limits assumed): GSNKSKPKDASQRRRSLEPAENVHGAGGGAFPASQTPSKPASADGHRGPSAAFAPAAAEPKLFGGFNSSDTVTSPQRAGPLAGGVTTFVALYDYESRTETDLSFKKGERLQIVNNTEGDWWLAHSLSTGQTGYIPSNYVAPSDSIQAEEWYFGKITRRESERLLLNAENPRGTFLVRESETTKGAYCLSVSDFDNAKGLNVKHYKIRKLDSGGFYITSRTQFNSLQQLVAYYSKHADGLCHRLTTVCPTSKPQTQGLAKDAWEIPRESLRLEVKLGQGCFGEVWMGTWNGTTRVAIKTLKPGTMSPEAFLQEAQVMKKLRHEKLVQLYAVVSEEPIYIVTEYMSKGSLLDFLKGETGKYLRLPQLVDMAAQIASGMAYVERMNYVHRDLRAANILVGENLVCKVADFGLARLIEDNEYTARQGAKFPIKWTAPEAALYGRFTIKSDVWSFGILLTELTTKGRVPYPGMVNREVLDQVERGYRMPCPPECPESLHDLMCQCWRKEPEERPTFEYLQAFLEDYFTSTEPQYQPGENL

Chain of Cyclin-dependent kinase 1 (Homo sapiens) (P06493 whole entry, looked up): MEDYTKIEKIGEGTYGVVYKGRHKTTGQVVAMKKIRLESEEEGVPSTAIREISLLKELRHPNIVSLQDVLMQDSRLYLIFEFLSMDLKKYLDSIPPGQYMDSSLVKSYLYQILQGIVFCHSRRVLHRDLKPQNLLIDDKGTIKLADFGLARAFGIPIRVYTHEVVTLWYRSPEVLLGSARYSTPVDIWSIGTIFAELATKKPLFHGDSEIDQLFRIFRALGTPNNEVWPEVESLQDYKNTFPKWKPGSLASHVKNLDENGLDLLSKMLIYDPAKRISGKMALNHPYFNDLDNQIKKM
Chain of Calcium/calmodulin-dependent protein kinase type 1 (Homo sapiens) (Q14012 whole entry, looked up, the tested form may be a part): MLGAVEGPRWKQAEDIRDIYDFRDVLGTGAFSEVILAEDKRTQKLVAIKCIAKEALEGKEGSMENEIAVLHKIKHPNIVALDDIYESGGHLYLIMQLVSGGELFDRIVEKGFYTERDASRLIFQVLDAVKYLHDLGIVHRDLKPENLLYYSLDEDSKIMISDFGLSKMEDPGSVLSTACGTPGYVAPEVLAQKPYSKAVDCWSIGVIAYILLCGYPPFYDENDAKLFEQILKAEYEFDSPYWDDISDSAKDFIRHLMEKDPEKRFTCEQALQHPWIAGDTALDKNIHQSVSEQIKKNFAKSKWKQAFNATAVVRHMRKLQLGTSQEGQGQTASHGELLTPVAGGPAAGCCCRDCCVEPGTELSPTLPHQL
Chain of Homeodomain-interacting protein kinase 2 (Homo sapiens) (Q9H2X6 whole entry, looked up): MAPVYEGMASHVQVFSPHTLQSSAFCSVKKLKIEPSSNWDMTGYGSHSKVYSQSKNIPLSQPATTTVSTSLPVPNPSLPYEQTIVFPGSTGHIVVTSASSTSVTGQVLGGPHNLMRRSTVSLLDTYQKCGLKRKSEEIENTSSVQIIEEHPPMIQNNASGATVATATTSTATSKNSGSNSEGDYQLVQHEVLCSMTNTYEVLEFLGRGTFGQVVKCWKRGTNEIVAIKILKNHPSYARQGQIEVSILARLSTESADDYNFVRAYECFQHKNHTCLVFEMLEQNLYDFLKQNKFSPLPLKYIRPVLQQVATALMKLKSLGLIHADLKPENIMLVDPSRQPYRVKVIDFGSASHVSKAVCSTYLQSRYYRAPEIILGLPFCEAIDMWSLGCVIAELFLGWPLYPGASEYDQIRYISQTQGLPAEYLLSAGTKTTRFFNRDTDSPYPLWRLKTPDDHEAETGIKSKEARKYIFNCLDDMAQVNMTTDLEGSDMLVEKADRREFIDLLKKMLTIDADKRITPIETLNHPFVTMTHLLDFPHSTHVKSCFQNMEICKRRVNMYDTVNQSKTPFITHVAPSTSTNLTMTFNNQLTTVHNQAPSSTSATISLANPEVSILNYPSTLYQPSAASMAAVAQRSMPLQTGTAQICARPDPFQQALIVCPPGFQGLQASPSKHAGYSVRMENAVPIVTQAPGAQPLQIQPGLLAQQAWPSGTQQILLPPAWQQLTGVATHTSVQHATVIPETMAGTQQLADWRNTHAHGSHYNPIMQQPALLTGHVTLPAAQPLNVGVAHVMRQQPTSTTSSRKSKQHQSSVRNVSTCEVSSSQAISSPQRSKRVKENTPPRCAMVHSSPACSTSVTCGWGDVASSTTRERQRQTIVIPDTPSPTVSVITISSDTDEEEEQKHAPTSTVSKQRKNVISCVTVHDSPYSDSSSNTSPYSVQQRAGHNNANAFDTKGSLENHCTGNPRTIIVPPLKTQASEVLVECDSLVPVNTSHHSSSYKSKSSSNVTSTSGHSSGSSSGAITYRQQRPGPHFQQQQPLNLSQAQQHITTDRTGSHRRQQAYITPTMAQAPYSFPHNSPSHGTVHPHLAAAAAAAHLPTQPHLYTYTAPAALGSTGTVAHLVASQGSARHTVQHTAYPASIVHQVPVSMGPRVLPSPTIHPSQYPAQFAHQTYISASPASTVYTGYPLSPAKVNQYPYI
Chain of Serine/threonine-protein kinase BRSK2 (Homo sapiens) (Q8IWQ3 whole entry): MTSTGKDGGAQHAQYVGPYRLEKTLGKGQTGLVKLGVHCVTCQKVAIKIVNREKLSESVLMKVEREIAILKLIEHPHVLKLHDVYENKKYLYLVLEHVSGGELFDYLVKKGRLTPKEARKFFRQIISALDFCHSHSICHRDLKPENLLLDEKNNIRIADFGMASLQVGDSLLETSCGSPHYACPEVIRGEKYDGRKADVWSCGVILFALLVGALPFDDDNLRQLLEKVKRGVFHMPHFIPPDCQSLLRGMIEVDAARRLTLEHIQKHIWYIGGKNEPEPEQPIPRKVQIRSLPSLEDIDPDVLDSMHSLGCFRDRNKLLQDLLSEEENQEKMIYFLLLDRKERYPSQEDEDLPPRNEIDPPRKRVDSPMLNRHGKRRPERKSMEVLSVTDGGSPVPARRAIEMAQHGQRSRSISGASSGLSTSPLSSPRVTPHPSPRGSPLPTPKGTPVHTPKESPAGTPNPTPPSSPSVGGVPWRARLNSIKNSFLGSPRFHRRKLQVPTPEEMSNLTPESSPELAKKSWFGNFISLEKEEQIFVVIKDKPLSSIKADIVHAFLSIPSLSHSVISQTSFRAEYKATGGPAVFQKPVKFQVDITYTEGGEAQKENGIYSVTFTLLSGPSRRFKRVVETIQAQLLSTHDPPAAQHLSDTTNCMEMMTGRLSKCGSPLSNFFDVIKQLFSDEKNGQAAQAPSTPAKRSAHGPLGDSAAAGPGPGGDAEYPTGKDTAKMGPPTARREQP
Chain of Dual specificity mitogen-activated protein kinase kinase 1 (Homo sapiens) (Q02750 whole entry): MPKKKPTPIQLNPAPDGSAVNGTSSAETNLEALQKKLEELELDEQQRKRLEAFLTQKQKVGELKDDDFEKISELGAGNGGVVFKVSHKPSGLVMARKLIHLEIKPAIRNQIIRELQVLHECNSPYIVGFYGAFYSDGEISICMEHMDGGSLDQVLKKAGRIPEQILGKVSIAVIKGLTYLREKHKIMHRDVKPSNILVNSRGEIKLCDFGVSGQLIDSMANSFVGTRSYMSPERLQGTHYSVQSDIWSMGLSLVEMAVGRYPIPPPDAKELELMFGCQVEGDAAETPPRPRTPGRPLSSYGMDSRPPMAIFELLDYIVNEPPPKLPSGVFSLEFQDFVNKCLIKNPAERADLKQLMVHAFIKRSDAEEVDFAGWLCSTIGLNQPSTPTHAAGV
Chain of Insulin receptor-related protein (P14616 27-742 limits assumed): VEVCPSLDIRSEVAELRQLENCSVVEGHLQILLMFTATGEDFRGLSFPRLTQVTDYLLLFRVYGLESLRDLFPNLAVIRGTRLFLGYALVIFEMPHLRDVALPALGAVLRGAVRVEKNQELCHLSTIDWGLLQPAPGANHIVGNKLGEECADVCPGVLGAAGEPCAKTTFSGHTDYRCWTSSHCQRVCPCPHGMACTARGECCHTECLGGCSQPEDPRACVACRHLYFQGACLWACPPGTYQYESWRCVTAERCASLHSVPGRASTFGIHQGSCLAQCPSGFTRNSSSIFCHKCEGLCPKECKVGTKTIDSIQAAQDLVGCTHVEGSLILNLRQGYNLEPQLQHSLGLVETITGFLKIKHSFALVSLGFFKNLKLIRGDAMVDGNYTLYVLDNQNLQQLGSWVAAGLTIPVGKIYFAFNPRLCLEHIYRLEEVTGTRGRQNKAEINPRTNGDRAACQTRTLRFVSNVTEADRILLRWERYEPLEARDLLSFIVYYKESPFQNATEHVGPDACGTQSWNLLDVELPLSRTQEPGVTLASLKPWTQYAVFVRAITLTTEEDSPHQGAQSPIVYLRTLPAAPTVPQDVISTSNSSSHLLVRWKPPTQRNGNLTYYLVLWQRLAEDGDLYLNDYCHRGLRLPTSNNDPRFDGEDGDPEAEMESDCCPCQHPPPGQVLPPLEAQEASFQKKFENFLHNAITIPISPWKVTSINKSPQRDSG
Chain of Insulin receptor-related protein (P14616 747-1297 limits assumed): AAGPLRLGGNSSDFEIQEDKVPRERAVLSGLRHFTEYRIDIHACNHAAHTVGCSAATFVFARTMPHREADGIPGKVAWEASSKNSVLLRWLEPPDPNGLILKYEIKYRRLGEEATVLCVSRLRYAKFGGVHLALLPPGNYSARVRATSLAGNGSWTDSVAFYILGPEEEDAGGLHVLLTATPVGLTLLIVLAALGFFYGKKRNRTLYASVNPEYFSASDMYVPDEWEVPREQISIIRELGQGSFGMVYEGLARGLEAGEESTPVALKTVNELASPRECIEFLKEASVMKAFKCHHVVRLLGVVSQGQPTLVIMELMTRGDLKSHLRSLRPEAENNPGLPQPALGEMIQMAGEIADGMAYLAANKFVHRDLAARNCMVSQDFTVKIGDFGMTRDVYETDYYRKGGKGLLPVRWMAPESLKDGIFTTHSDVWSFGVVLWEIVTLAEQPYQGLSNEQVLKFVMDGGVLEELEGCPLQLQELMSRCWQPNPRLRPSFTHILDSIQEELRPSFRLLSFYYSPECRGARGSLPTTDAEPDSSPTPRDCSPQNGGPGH

In the case of `CC(C)c1cnn2c(NCc3ccccc3)cc(N[C@@H](CO)[C@H](O)CO)nc12`, the inhibition [1] is reported as “Active”, the inhibition [2] is reported as “inactive” and the Activity [3] is reported as 93%. For the same compound, the Activity [4] was “Active”, the Activity [5] was 63% and the Tmax [6] was 15 min. For the same compound, the GI50 [7] was 100 nM, the Activity [8] was 102% and the AUC(0-t) [9] was 36200 ng·h/mL. The AUC(0-t) [10] was 26400 ng·h/mL, the inhibition [11] was “Active” and the remaining at 1 µM [12] was 83%. For the same compound, the Activity [13] was “Not Active”, the Activity [14] was 108% and the Activity [15] was 65%. For the same compound, the inhibition in vivo at 25 mg/kg [16] was 25%, the Activity [17] was 73% and the Activity [18] was 91%. It also gave an Activity [19] of 88%, an Activity [20] of 70% and an Activity [21] of 97%. For the same compound, the Activity [22] was 93%, the inhibition [23] was “Active” and the Activity [24] was 77%. For the same compound, the IC50 [25] was 1800 nM, the GI50 [26] was < 1000 nM and the remaining at 1 µM [27] was 29%. For the same compound, the inhibition in vivo at 10 mg/kg [28] was 40% and the Activity [29] was 95%.
